Results as given in ChEMBL document CHEMBL3826910, “Discovery of 3-(5'-Substituted)-Benzimidazole-5-(1-(3,5-dichloropyridin-4-yl)ethoxy)-1H-indazoles as Potent Fibroblast Growth Factor Receptor Inhibitors: Design, Synthesis, and Biological Evaluation” (J Med Chem, 2016).

What was measured:
NCI-H1581 [1] = assay: Antiproliferative activity against FGFR1-amplified human NCI-H1581 cells after 72 hrs by CCK8/MTT assay; format: functional, cell-based; settings: NCI-H1581, 72 h
[2] = target: Vascular endothelial growth factor receptor 2 (Homo sapiens, UniProt P35968); assay: Inhibition of recombinant human VEGFR2 using poly (Glu, Tyr) 4:1 as substrate after 60 mins by ELISA
Sequence of Vascular endothelial growth factor receptor 2 (P35968 whole entry): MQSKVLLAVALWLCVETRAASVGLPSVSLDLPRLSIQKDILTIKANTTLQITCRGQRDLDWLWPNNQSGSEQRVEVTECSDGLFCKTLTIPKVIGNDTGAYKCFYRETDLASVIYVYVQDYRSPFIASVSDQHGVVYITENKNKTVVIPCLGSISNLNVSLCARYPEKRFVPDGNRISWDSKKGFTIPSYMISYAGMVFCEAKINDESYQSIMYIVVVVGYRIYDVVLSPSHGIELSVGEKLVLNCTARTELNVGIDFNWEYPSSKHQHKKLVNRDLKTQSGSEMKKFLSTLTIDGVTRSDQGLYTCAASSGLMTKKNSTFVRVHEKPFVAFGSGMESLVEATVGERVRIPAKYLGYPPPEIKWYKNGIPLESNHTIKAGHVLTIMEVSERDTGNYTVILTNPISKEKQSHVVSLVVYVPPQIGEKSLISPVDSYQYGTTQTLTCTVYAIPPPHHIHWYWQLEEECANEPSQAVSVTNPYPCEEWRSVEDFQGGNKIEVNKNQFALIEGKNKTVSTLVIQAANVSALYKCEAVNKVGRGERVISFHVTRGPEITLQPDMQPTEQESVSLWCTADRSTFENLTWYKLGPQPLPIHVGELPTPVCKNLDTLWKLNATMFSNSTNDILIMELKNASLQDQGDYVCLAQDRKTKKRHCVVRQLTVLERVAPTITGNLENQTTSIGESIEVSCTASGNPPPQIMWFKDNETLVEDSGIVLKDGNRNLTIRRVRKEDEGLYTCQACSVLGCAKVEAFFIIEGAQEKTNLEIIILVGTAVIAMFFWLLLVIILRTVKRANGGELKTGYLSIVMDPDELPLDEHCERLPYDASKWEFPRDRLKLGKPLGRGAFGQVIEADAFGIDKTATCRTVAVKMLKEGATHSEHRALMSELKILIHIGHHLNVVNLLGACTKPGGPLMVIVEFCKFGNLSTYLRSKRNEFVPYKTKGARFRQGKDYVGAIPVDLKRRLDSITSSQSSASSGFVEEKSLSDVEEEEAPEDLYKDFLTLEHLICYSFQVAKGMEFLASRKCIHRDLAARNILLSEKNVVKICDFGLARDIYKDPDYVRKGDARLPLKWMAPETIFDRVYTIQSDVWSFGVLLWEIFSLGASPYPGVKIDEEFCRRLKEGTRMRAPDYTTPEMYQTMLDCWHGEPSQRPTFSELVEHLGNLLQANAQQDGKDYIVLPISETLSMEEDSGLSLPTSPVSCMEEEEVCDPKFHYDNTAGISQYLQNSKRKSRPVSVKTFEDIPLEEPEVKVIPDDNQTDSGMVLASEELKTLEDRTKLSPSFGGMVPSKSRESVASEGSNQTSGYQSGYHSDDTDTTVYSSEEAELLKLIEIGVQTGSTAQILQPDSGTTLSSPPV

[3] = target: Fibroblast growth factor receptor 1 (Homo sapiens, UniProt P11362); assay: Inhibition of recombinant human FGFR1 using poly (Glu, Tyr) 4:1 as substrate after 60 mins by ELISA
Sequence of Fibroblast growth factor receptor 1 (P11362 whole entry): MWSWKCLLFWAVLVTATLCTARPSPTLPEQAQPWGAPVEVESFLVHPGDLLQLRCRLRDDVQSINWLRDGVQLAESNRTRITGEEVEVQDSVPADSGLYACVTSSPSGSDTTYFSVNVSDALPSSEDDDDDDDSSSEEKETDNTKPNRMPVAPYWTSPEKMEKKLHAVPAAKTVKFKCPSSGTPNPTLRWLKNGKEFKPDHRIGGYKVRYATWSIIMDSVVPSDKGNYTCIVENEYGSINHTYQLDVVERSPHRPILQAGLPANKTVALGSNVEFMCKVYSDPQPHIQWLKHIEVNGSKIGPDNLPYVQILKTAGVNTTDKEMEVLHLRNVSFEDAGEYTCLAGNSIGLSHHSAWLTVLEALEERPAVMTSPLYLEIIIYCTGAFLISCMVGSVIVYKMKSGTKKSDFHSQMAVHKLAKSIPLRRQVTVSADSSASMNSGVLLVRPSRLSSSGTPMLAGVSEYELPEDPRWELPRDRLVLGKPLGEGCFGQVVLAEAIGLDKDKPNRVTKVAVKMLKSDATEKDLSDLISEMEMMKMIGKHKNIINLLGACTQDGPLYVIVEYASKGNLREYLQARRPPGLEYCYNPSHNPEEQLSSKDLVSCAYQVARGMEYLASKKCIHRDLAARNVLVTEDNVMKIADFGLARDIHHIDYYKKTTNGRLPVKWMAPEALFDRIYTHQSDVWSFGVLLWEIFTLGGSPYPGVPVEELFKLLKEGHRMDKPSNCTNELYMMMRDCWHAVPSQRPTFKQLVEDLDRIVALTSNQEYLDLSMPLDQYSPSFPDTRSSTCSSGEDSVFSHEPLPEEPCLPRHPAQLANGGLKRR

NCI-H1581 [4] = assay: Antitumor activity against human NCI-H1581 cells xenografted in nude mouse assessed as tumor growth inhibition at 20 mg/kg administered as qd for 21 days measured on day 21 post last dose relative to vehicle-treated control; format: functional; settings: NCI-H1581, 504 h, read-out: TGI
cells [5] = settings: Homo sapiens, RT-112, 72 h
cells [6] = settings: Homo sapiens, KG-1, 72 h
cells [7] = settings: Homo sapiens, SNU-16, 72 h
[8] = Clearance in Sprague-Dawley rat at 1 mg/kg, iv; format: ADME, organism-based; settings: in vivo
[9] = Half life in Sprague-Dawley rat at 1 mg/kg, iv; format: ADME, organism-based; settings: in vivo
[10] = Volume of distribution at steady state in Sprague-Dawley rat at 1 mg/kg, iv; format: ADME, organism-based; settings: in vivo, read-out: Vdss
[11] = Cmax in Sprague-Dawley rat at 1 mg/kg, iv; format: ADME, organism-based; design: dose 1 mg/kg, route intravenous; settings: in vivo
[12] = AUC (0 to infinity) in Sprague-Dawley rat at 5 mg/kg, po; format: ADME, organism-based; design: dose 5 mg/kg, route oral, time infinity; settings: in vivo
Outline: (§1)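 Male SD rats (n = 3) dosed orally by gavage at 5 mg/kg as a suspension in 0.5% CMC-Na. Quantified by LC-MS/MS. An IV arm (1 mg/kg) was run in parallel.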

[13] = Tmax in Sprague-Dawley rat at 5 mg/kg, po; format: ADME, organism-based; settings: in vivo; outline: as §1
[14] = Cmax in Sprague-Dawley rat at 5 mg/kg, po; format: ADME, organism-based; design: dose 5 mg/kg, route oral; settings: in vivo; outline: as §1
[15] = AUC (0 to infinity) in Sprague-Dawley rat at 1 mg/kg, iv; format: ADME, organism-based; design: dose 1 mg/kg, time infinity, route intravenous; settings: in vivo
[16] = Oral bioavailability in Sprague-Dawley rat at 5 mg/kg; format: ADME, organism-based; settings: in vivo; outline: as §1

Compound	IC50 (NCI-H1581 [1]) [nM]	also measured
CC(Oc1ccc2[nH]nc(-c3nc4cc(NCCN(C)C)ccc4[nH]3)c2c1)c1c(Cl)cncc1Cl (stereo not drawn)	1.1	–
Cc1cccc2[nH]c(-c3n[nH]c4ccc(OC(C)c5c(Cl)cncc5Cl)cc34)nc12 (stereo not drawn)	> 10000	–
Clc1cncc(Cl)c1COc1ccc2[nH]nc(-c3nc4cc(N5CCCCC5)ccc4[nH]3)c2c1	159	–
CCN1CCN(c2ccc3[nH]c(-c4n[nH]c5ccc(OC(C)c6c(Cl)cncc6Cl)cc45)nc3c2)CC1 (stereo not drawn)	5.9	–
CNc1ccc2[nH]c(-c3n[nH]c4ccc(OC(C)c5c(Cl)cncc5Cl)cc34)nc2c1 (stereo not drawn)	5.5	–
CC(Oc1ccc2[nH]nc(-c3nc4ccccc4o3)c2c1)c1c(Cl)cncc1Cl (stereo not drawn)	3040	–
CC(Oc1ccc2[nH]nc(-c3nc4cc(N(C)C(=O)CN(C)C)ccc4[nH]3)c2c1)c1c(Cl)cncc1Cl (stereo not drawn)	0.8	IC50 [2]: 2.5 nM
CC(Oc1ccc2[nH]nc(-c3nc4cc(N5CCOCC5)ccc4[nH]3)c2c1)c1c(Cl)cncc1Cl (stereo not drawn)	2.2	–
CC(Oc1ccc2[nH]nc(-c3nc4cc(N5CCCN(C)CC5)ccc4[nH]3)c2c1)c1c(Cl)cncc1Cl (stereo not drawn)	8.1	–
CC(Oc1ccc2[nH]nc(-c3nc4cc(N5CCCCC5)ccc4[nH]3)c2c1)c1c(Cl)cncc1Cl (stereo not drawn)	14.1	–
C[C@H](Oc1ccc2[nH]nc(-c3nc4cc(CCO)ccc4[nH]3)c2c1)c1c(Cl)cncc1Cl	> 100	–
CC(Oc1ccc2[nH]nc(-c3nc4ccccc4s3)c2c1)c1c(Cl)cncc1Cl (stereo not drawn)	> 10000	–
CCC(Oc1ccc2[nH]nc(-c3nc4cc(N5CCCCC5)ccc4[nH]3)c2c1)c1c(Cl)cncc1Cl (stereo not drawn)	380	–
CC(Oc1ccc2[nH]nc(-c3nc4cc(F)ccc4[nH]3)c2c1)c1c(Cl)cncc1Cl (stereo not drawn)	582	–
C[C@@H](Oc1ccc2[nH]nc(-c3nc4cc(CCO)ccc4[nH]3)c2c1)c1c(Cl)cncc1Cl	1.4	clearance [8]: 28.3 mL/min/kg; half-life [9]: 7.3 h; Vd [10]: 17.6 L/kg; Cmax [11]: 735 ng/mL; AUC(0-inf) [12]: 664 ng·h/mL; Tmax [13]: 0.8 h; Cmax [14]: 195 ng/mL; AUC(0-inf) [15]: 582 ng·h/mL; bioavailability [16]: 22%
c1cc(COc2ccc3[nH]nc(-c4nc5cc(N6CCCCC6)ccc5[nH]4)c3c2)ccn1	5020	–
CC(Oc1ccc2[nH]nc(-c3nc4cc(CCO)ccc4[nH]3)c2c1)c1c(Cl)cncc1Cl (stereo not drawn)	3.3	IC50 [2]: 12.6 nM
CC(Oc1ccc2[nH]nc(-c3nc4cc(N5C[C@@H](C)N[C@@H](C)C5)ccc4[nH]3)c2c1)c1c(Cl)cncc1Cl (stereo partly drawn)	1.9	IC50 [2]: 9 nM
c1ccc(COc2ccc3[nH]nc(-c4nc5cc(N6CCCCC6)ccc5[nH]4)c3c2)nc1	1230	–
CC(Oc1ccc2[nH]nc(-c3nc4c(N5CCCCC5)cccc4[nH]3)c2c1)c1c(Cl)cncc1Cl (stereo not drawn)	–	IC50 [3]: > 1000 nM
C[C@H](Oc1ccc2[nH]nc(-c3nc4cc(N5CCN(C)CC5)ccc4[nH]3)c2c1)c1c(Cl)cncc1Cl	130	IC50 [3]: 9.4 nM
Cc1ccc2[nH]c(-c3n[nH]c4ccc(OC(C)c5c(Cl)cncc5Cl)cc34)nc2c1 (stereo not drawn)	922	–

The next lines start with results.

IC50 (NCI-H1581 [1]) [nM]	Compound	also measured
1.6	CC(Oc1ccc2[nH]nc(-c3nc4cc(C5CCN(C)CC5)ccc4[nH]3)c2c1)c1c(Cl)cncc1Cl (stereo not drawn)	IC50 [2]: 7.8 nM
403	CC(Oc1ccc2[nH]nc(-c3nc4ccccc4[nH]3)c2c1)c1c(Cl)cncc1Cl (stereo not drawn)	–
817	CC(Oc1ccc2[nH]nc(-c3cc4ccccc4[nH]3)c2c1)c1c(Cl)cncc1Cl (stereo not drawn)	–
315	COc1ccc2[nH]c(-c3n[nH]c4ccc(OC(C)c5c(Cl)cncc5Cl)cc34)nc2c1 (stereo not drawn)	–
1	CC(Oc1ccc2[nH]nc(-c3nc4cc(N5CCN(C)CC5)ccc4[nH]3)c2c1)c1c(Cl)cncc1Cl (stereo not drawn)	IC50 [3]: 1 nM; IC50 [2]: 8 nM
< 0.5	C[C@@H](Oc1ccc2[nH]nc(/C=C/c3cnn(CCO)c3)c2c1)c1c(Cl)cncc1Cl [LY-2874455]	IC50 [2]: 5.8 nM
92.1	COc1cc(CCc2cc(NC(=O)c3ccc(N4C[C@@H](C)N[C@@H](C)C4)cc3)n[nH]2)cc(OC)c1 [FEXAGRATINIB]	inhibition in vivo at 20 mg/kg (NCI-H1581 [4]): 73.9%; IC50 (cells [5]): 88.4 nM; IC50 (cells [6]): 6.4 nM; IC50 (cells [7]): 13.4 nM
749	Fc1ccc2c(-c3nc4cc(N5CCC(N6CCCCC6)CC5)ccc4[nH]3)[nH]nc2c1	IC50 [3]: 20.3 nM; IC50 [2]: 16.4 nM
30.8	CC(Oc1ccc2[nH]nc(-c3nc4cc(N5CCCCC5)ccc4[nH]3)c2c1)c1c(Cl)ccnc1Cl (stereo not drawn)	–
3070	Clc1cnccc1COc1ccc2[nH]nc(-c3nc4cc(N5CCCCC5)ccc4[nH]3)c2c1	–
10.3	CC(Oc1ccc2[nH]nc(-c3nc4cc(N5CCC(N6CCCCC6)CC5)ccc4[nH]3)c2c1)c1c(Cl)cncc1Cl (stereo not drawn)	–
1.2	COCCNc1ccc2[nH]c(-c3n[nH]c4ccc(OC(C)c5c(Cl)cncc5Cl)cc34)nc2c1 (stereo not drawn)	–
1860	c1cncc(COc2ccc3[nH]nc(-c4nc5cc(N6CCCCC6)ccc5[nH]4)c3c2)c1	–
